Experimental data: article PMC12124638 (Journal of medicinal chemistry, 2017)
Non-standard residues stand in square brackets, D forms with d. Residues, ends and D or L forms follow the SMILES beside them. *: point of attachment. Cha = N[C@@H](CC1CCCCC1)C(=O)O; Decanoyl = CCCCCCCCCC(=O)*; Heptanoyl = CCCCCCC(=O)*; Octanoyl = CCCCCCCC(=O)*; Dab = NCC[C@H](N)C(=O)O; Hexanoyl = CCCCCC(=O)*

Tests used:
[1] = cited from earlier work
[2] = test system: Klebsiella pneumoniae ATCC 13883; assay: Sensitization to antibiotics, checkerboard MIC; format: cell-based; details: for Sensitization factor, clarithromycin, Klebsiella pneumoniae ATCC 13883: MIC without / with 4 μg/mL paenipeptin; for Sensitization factor, rifampicin, Klebsiella pneumoniae ATCC 13883: ratio of the MIC in the absence of paenipeptins to that in the presence of 4 μg/mL
[3] = test system: Acinetobacter baumannii ATCC 19606; assay: Sensitization to antibiotics, checkerboard MIC; format: cell-based; details: for Sensitization factor, rifampicin, Acinetobacter baumannii ATCC 19606: ratio of the MIC in the absence of paenipeptins to that in the presence of 4 μg/mL
[4] = test system: methicillin-resistant S. aureus ATCC 43300
[5] = test system: methicillin-resistant S. aureus strain LAC; assay: Catheter-associated biofilm in vitro; format: cell-based, Staphylococcus aureus; details: for reduction of viable biofilm-associated S. aureus cells: established catheter biofilm, n=6 catheters
K. pneumoniae UAMS-KPPR1 = assay: MIC, polymyxin-resistant strain; format: cell-based, Klebsiella pneumoniae; details: polymyxin-resistant derivative of K. pneumoniae ATCC 13883
[6] = test system: Klebsiella pneumoniae AR 0109; assay: MIC, polymyxin-resistant strain; format: cell-based; details: FDA-CDC Antibiotic-Resistance Bank
K. pneumoniae UAMS-KPPR3 = assay: MIC, polymyxin-resistant strain; format: cell-based, Klebsiella pneumoniae; details: polymyxin-resistant derivative of K. pneumoniae ATCC 13883
E. coli UAMS-ECPR2 = format: cell-based, Escherichia coli; details: polymyxin-resistant derivative of E. coli ATCC 25922
E. coli UAMS-ECPR1 = assay: MIC, polymyxin-resistant strain; format: cell-based, Escherichia coli; details: polymyxin-resistant derivative of E. coli ATCC 25922
P. aeruginosa ATCC 27853 [7] = test system: P. aeruginosa ATCC 27853
Gram-negative bacteria = details: cited from earlier work
S. aureus ATCC 29213 [8] = assay: Time-kill assay; format: cell-based, Staphylococcus aureus; details: for reduction of viable S. aureus cells: after 4 h
In short: (§1)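 Time-kill is run with test compound at 8, 16 and 32 μg/mL. Surviving cells are counted by plating on TSA at 0, 2, 4, 6 and 24 h. Three independent experiments are run, one replicate each. Results are given as mean ± standard deviation, and final-timepoint counts are compared by ANOVA with Tukey HSD.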

S. aureus ATCC 29213 [9] = assay: Cytoplasmic membrane integrity assay, DiSC3; format: cell-based, Staphylococcus aureus; details: increase of DiSC3(5) fluorescence; tested 8–64 μg/mL
P. aeruginosa ATCC 27853 [10] = assay: Potassium ion release assay, PBFI probe; format: cell-based, Pseudomonas aeruginosa; details: PBFI fluorescence; tested 8–64 μg/mL
P. aeruginosa ATCC 27853 [11] = assay: Impact of purified lipopolysaccharide; format: cell-based, Pseudomonas aeruginosa; details: LPS from E. coli O111:B4 at 100 μg/ml; analogue 17 at 16 μg/mL; 37°C, 60 min
In short: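 Cells are diluted in TSB to about 10^6 CFU/mL. E. coli O111:B4 LPS (final 10, 25, 50 or 100 μg/mL) is added, then test compound at final 16 μg/mL. Incubation is 60 min at 37 °C with shaking at 200 rpm. Survivors are counted on TSA. Three independent experiments are run, one replicate each. Counts are analysed by ANOVA and Tukey HSD.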

[12] = test system: Escherichia coli ATCC 25922; assay: MIC in 95% human serum; format: cell-based; details: against both E. coli and S. aureus; 95% human serum versus TSB
P. aeruginosa ATCC 27853 [13] = assay: Cytoplasmic membrane integrity assay, DiSC3; format: cell-based, Pseudomonas aeruginosa; details: increase of DiSC3(5) fluorescence; tested 8–64 μg/mL; buffer with 0.2 mM EDTA
S. aureus ATCC 29213 [14] = assay: Potassium ion release assay, PBFI probe; format: cell-based, Staphylococcus aureus; details: PBFI fluorescence; tested 8–64 μg/mL
P. aeruginosa ATCC 27853 [15] = assay: Time-kill assay; format: cell-based, Pseudomonas aeruginosa
In short: as §1

P. aeruginosa ATCC 27853 [16] = assay: Catheter-associated biofilm in vitro; format: cell-based, Pseudomonas aeruginosa; details: 40× MIC (40 μg/ml), 72 h exposure, n=6
[17] = MIC without / with 4 μg/mL paenipeptin

Compound: CCCCCCCCCC(=O)N[C@@H](Cc1c[nH]c2ccccc12)C(=O)N[C@H](CC(N)=O)C(=O)N[C@@H](CC(=O)O)C(=O)N[C@@H]1C(=O)NCC(=O)N[C@@H](CCCN)C(=O)N[C@@H](CC(=O)O)C(=O)N[C@H](C)C(=O)N[C@@H](CC(=O)O)C(=O)NCC(=O)N[C@H](CO)C(=O)N[C@@H]([C@H](C)CC(=O)O)C(=O)N[C@@H](CC(=O)c2ccccc2N)C(=O)O[C@@H]1C [daptomycin]
- bound to plasma proteins [1]: 94%

Compound: CC[C@H](C)[C@H](NC(=O)[C@H](CCN)NC(=O)[C@@H](N)CC1CCCCC1)C(=O)N[C@@H](CCN)C(=O)N[C@H](Cc1ccccc1)C(=O)N[C@@H](CC(C)C)C(=O)N[C@@H](CCN)C(=O)N[C@@H](C(=O)N[C@@H](CC(C)C)C(=O)N[C@@H](CO)C(N)=O)C(C)C [Analogue 16] (H-[Cha][Dab]I[Dab][dF]L[Dab][dV]LS-NH2)
- Sensitization factor, clarithromycin, Klebsiella pneumoniae ATCC 13883 [2]: 2,048–4,096
- Sensitization factor, rifampicin, Klebsiella pneumoniae ATCC 13883 [2]: ≥8,192
- Sensitization factor, ampicillin, Acinetobacter baumannii ATCC 19606 [3, 17]: 2–4
- Sensitization factor, clarithromycin, Acinetobacter baumannii ATCC 19606 [3, 17]: 2,048
- Sensitization factor, vancomycin, Acinetobacter baumannii ATCC 19606 [3, 17]: 32–64
- Sensitization factor, rifampicin, Acinetobacter baumannii ATCC 19606 [3]: 4,096

Compound: CCCCCCC(=O)N[C@@H](CCN)C(=O)N[C@H](C(=O)N[C@@H](CCN)C(=O)N[C@H](Cc1ccccc1)C(=O)N[C@@H](CC(C)C)C(=O)N[C@@H](CCN)C(=O)N[C@@H](C(=O)N[C@@H](CC(C)C)C(=O)N[C@@H](CO)C(N)=O)C(C)C)C(C)C [Analogue 2] (Heptanoyl-[Dab]V[Dab][dF]L[Dab][dV]LS-NH2)
- Sensitization factor, rifampicin, Klebsiella pneumoniae ATCC 13883 [2]: 4,096
- Sensitization factor, rifampicin, Acinetobacter baumannii ATCC 19606 [3]: 256–512

Compound: CCCCCCCCCC(=O)N[C@@H](CCN)C(=O)N[C@H](C(=O)N[C@H](C(=O)N[C@H](CC(C)C)C(=O)N[C@@H](CC(C)C)C(=O)N[C@@H](CCN)C(=O)N[C@@H](C(=O)N[C@@H](CC(C)C)C(=O)N[C@@H](CO)C(N)=O)C(C)C)[C@@H](C)O)[C@@H](C)CC [Analogue 13] (Decanoyl-[Dab]IT[dL]L[Dab][dV]LS-NH2)
- MIC, A. baumannii ATCC 19606 (A. baumannii ATCC 19606): >32 µg/mL
- synergism with rifampicin, in words ([3]; against Acinetobacter and Klebsiella): did not show synergism
- MIC, S. aureus ATCC 43300 [4]: >32 µg/mL

Compound: CCCCCC(=O)N[C@@H](CCN)C(=O)N[C@H](C(=O)N[C@@H](CCN)C(=O)N[C@H](Cc1ccccc1)C(=O)N[C@@H](CC(C)C)C(=O)N[C@@H](CCN)C(=O)N[C@@H](C(=O)N[C@@H](CC(C)C)C(=O)N[C@@H](CO)C(N)=O)C(C)C)[C@@H](C)CC [Analogue 1] (Hexanoyl-[Dab]I[Dab][dF]L[Dab][dV]LS-NH2)
- Sensitization factor, rifampicin, Klebsiella pneumoniae ATCC 13883 [2]: 8,192
- Sensitization factor, rifampicin, Acinetobacter baumannii ATCC 19606 [3]: 4,096–8,192

Compound: CCCCCCCCCC(=O)N[C@@H](CCN)C(=O)N[C@H](C(=O)N[C@@H](CCN)C(=O)N[C@H](Cc1ccccc1)C(=O)N[C@@H](CC(C)C)C(=O)N[C@@H](CCN)C(=O)N[C@@H](C(=O)N[C@@H](CC(C)C)C(=O)N[C@@H](CO)C(N)=O)C(C)C)[C@@H](C)CC [Analogue 12] (Decanoyl-[Dab]I[Dab][dF]L[Dab][dV]LS-NH2)
- activity in the context of an established catheter-associated biofilm ([5]; data not shown): no activity

Compound: Polymyxin B
- MIC, K. pneumoniae UAMS-KPPR1 (K. pneumoniae UAMS-KPPR1): >32 µg/mL
- MIC, Klebsiella pneumoniae AR 0109 [6]: 16 to 32 µg/mL
- MIC, K. pneumoniae UAMS-KPPR3 (K. pneumoniae UAMS-KPPR3): >32 µg/mL
- MIC, E. coli UAMS-ECPR2 (E. coli UAMS-ECPR2): 32 µg/mL
- MIC, E. coli UAMS-ECPR1 (E. coli UAMS-ECPR1): 32 µg/mL

Compound: CCCCCCCC(=O)N[C@@H](CCN)C(=O)N[C@H](C(=O)N[C@@H](CCN)C(=O)N[C@H](Cc1ccccc1)C(=O)N[C@@H](CC(C)C)C(=O)N[C@@H](CCN)C(=O)N[C@@H](C(=O)N[C@@H](CC(C)C)C(=O)N[C@@H](CCN)C(N)=O)C(C)C)[C@@H](C)CC [Analogue 9] (Octanoyl-[Dab]I[Dab][dF]L[Dab][dV]L[Dab]-NH2)
- Sensitization factor, clarithromycin, Klebsiella pneumoniae ATCC 13883 [2]: 2,048
- Sensitization factor, rifampicin, Klebsiella pneumoniae ATCC 13883 [2]: ≥8,192
- Sensitization factor, clarithromycin, Acinetobacter baumannii ATCC 19606 [3, 17]: 4,096–8,192
- Sensitization factor, erythromycin, Acinetobacter baumannii ATCC 19606 [3, 17]: 128–256
- Sensitization factor, vancomycin, Acinetobacter baumannii ATCC 19606 [3, 17]: 64–128
- Sensitization factor, rifampicin, Acinetobacter baumannii ATCC 19606 [3]: 8,192

Compound: CCCCCCCC(=O)N[C@@H](CCN)C(=O)N[C@@H](CCN)C(=O)N[C@@H](CCN)C(=O)N[C@H](Cc1ccccc1)C(=O)N[C@@H](CC(C)C)C(=O)N[C@@H](CCN)C(=O)N[C@@H](C(=O)N[C@@H](CC(C)C)C(=O)N[C@@H](CCN)C(N)=O)C(C)C [Analogue 10] (Octanoyl-[Dab][Dab][Dab][dF]L[Dab][dV]L[Dab]-NH2)
- MIC, A. baumannii ATCC 19606 (A. baumannii ATCC 19606): >32 µg/mL
- Sensitization factor, rifampicin, Acinetobacter baumannii ATCC 19606 [3]: 256–512
- MIC, S. aureus ATCC 43300 [4]: >32 µg/mL
- MIC, P. aeruginosa ATCC 27853 (P. aeruginosa ATCC 27853 [7]): 16 to 32 µg/mL

Compound: CO[C@H]1/C=C/O[C@@]2(C)Oc3c(C)c(O)c4c(O)c(c(/C=N/N5CCN(C)CC5)c(O)c4c3C2=O)NC(=O)/C(C)=C\C=C\[C@H](C)[C@H](O)[C@@H](C)[C@@H](O)[C@@H](C)[C@H](OC(C)=O)[C@@H]1C [rifampicin, reference compound]
- MIC ([3]; Acinetobacter baumannii, ATCC19606, read-out: MIC of rifampicin alone, in μM): 19.4 µM
- MIC of rifampicin against Gram-negative bacteria without C10X (Gram-negative bacteria): 8 to 32 µg/mL

Compound: CC(C)C[C@H](NC(=O)[C@@H](Cc1ccccc1)NC(=O)[C@H](CCN)NC(=O)[C@H](Cc1ccccc1)NC(=O)[C@H](CCN)NC(=O)[C@@H](N)CC1CCCCC1)C(=O)N[C@@H](CCN)C(=O)N[C@H](CC(C)C)C(=O)N[C@@H](Cc1ccccc1)C(=O)N[C@@H](CO)C(N)=O [Analogue 17] (H-[Cha][Dab]F[Dab][dF]L[Dab][dL]FS-NH2)
- viable S. aureus cells on exposure (S. aureus ATCC 29213 [8]; 8 μg/ml): Regrowth
- reduction of viable S. aureus cells (S. aureus ATCC 29213 [8]; 16 μg/ml): 3.1 logs
- reduction of viable S. aureus cells (S. aureus ATCC 29213 [8]; 32 μg/ml): 5.4 logs
- concentration that depolarized the membrane potential (S. aureus ATCC 29213 [9]): ≥ 16 µg/mL
- concentration that significantly released intracellular potassium ions (P. aeruginosa ATCC 27853 [10]): 32 to 64 µg/mL
- impact of purified LPS on bactericidal activity (P. aeruginosa ATCC 27853 [11]): neutralized the bactericidal activity
- increase in MIC in the presence of human serum [12]: 8 to 16 fold
- reduction in activity in the presence of human serum [12]: 88–94%
- concentration that depolarized the membrane potential (P. aeruginosa ATCC 27853 [13]): ≥ 16 µg/mL
- reduction of viable biofilm-associated S. aureus cells ([5]; 40 μg/mL (5 × MIC), 72 h exposure): 3 log
- reduction of viable biofilm-associated S. aureus cells ([5]; 160 μg/mL (20 × MIC), 72 h exposure): 5 log
- catheters completely cleared of viable bacteria ([5]; 20 times the MIC of each antibiotic, six catheters, 72 h exposure): 50%
- concentration that significantly released intracellular potassium ions (S. aureus ATCC 29213 [14]): 32 to 64 µg/mL
- reduction of viable P. aeruginosa cells (P. aeruginosa ATCC 27853 [15]; 8 μg/ml, 2 h): 2.2 log
- viable P. aeruginosa cells at 24 h (P. aeruginosa ATCC 27853 [15]; 8 μg/ml, 24 h): significant bacterial regrowth
- reduction of viable P. aeruginosa cells (P. aeruginosa ATCC 27853 [15]; 16 μg/ml, within 2 h): 3.7 logs
- viable P. aeruginosa cells after 24 h exposure (P. aeruginosa ATCC 27853 [15]; 32 μg/ml or 16 μg/ml, 24 h): no viable cells were detected
- reduction of viable P. aeruginosa cells (P. aeruginosa ATCC 27853 [15]; 32 μg/ml, within 2 h): 5.1 logs
- reduction in the number of viable P. aeruginosa cells in an established biofilm (P. aeruginosa ATCC 27853 [16]): 2.6 log
